Active and inactive are the calls of the source. The rule behind the calls is not given here. Where only a bound is given, the exact number is not on record here.

One assay concerns HL-60. In words: Antiproliferative activity against human HL60 cells measured after 72 hrs by Celltiter-Glo assay. The class given is functional, cell-based. The note with it: HL-60, 72 h.
The test system of the next assay is K562. In words: Antiproliferative activity against human K562 cells measured after 72 hrs by Celltiter-Glo assay. Format: functional, cell-based. The note with it: K562, 72 h.
For assay [1], the system named is MV4-11. In words: Antiproliferative activity against human MV4-11 cells measured after 72 hrs by Celltiter-Glo assay. The class given is functional, cell-based. The settings on record: MV4-11, 72 h. A general note: Cellular ATP, detected with luciferase, serves as a proxy for viable cell number.
The next assay has as its system PBMC. As to the kind of experiment: Cytotoxicity against human PBMC cells measured after 72 hrs by Celltiter-Glo assay. Format: ADME, cell-based.
The test system of assay [2] is MV4-11. In words: Cell cycle arrest in human MV4-11 cells assessed as accumulation at S phase at 0.6 uM after 24 hrs by propidium iodide/RNase A staining based FACScalibur flow cytometry analysis (reference value: 29.92 %). Format: functional.
Assay [3] relates to MV4-11. As to the kind of experiment: Cell cycle arrest in human MV4-11 cells assessed as accumulation at S phase at 0.3 uM after 24 hrs by propidium iodide/RNase A staining based FACScalibur flow cytometry analysis (reference value: 29.92 %). Format: functional. Background: A flow cytometer gives signals particle by particle.
For assay [4], the system named is MV4-11. In words: Cell cycle arrest in human MV4-11 cells assessed as accumulation at G2/M phase at 0.6 uM after 24 hrs by propidium iodide/RNase A staining based FACScalibur flow cytometry analysis (reference value: 10.58 %). The class given is functional.
Assay [5] relates to MV4-11. In words: Induction of apoptosis in human MV4-11 cells assessed as decrease in c-kit expression after 24 hrs by Western blot analysis. Format: functional, cell-based. The procedure, abridged: (§1)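 MV4-11 cells (RPMI-1640, 10% FBS, 37 °C, 5% CO2) exposed 24 h to 0.15, 0.3 or 0.6 μM. Lysed in RIPA buffer, protein measured by BCA, 40 μg run on SDS-PAGE and blotted to nitrocellulose. Primary antibodies overnight at 4 °C, HRP anti-rabbit IgG secondary 1 h at rt. Bands detected by ECL.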
On the technique in general: In western blotting, separated proteins are transferred to a membrane and probed.

Assay [6] deals with MV4-11. In words: Cell cycel arrest in human MV4-11 cells assessed as decrease in CDK2 expression at 0.15 to 0.6 uM after 24 hrs by Western blot analysis. The class given is functional, cell-based. In short, it runs like this:
as §1

For assay [7], the system named is MV4-11. In words: Induction of apoptosis in human MV4-11 cells assessed as decrease in FLT3 expression after 24 hrs by Western blot analysis. Format: functional, cell-based. In short, it runs like this:
as §1

For assay [8], the system named is MV4-11. In words: Induction of apoptotic cell death in human MV4-11 cells at 0.3 uM after 24 hrs by DAPI-based TUNEL assay. Format: functional. In short, it runs like this:
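MV4-11 cells held at 0.3 μM for 24 h, then processed with a one-step TUNEL kit. DNA counterstained with DAPI. Green apoptotic cells seen by fluorescence microscopy, excitation 450−500 nm, emission 515−565 nm.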

Assay [9] concerns MV4-11. In words: Cell cycle arrest in human MV4-11 cells assessed as accumulation at S phase at 0.15 uM after 24 hrs by propidium iodide/RNase A staining based FACScalibur flow cytometry analysis (reference value: 29.92 %). Format: functional.
The test system of assay [10] is MV4-11. In words: Cell cycle arrest in human MV4-11 cells assessed as accumulation at G0/G1 phase at 0.15 uM after 24 hrs by propidium iodide/RNase A staining based FACScalibur flow cytometry analysis (reference value: 50.04 %). The class given is functional.
Assay [11] relates to MV4-11. In words: Induction of apoptosis in human MV4-11 cells assessed as decrease in phosphorylated-FLT3 expression after 24 hrs by Western blot analysis. Format: functional, cell-based. The procedure, abridged:
as §1

The test system of assay [12] is MV4-11. As to the kind of experiment: Cell cycle arrest in human MV4-11 cells assessed as accumulation at G2/M phase at 0.3 uM after 24 hrs by propidium iodide/RNase A staining based FACScalibur flow cytometry analysis (reference value: 10.58 %). Format: functional.
The subject of assay [13] is MV4-11. As to the kind of experiment: Cell cycle arrest in human MV4-11 cells assessed as accumulation at G0/G1 phase at 0.3 uM after 24 hrs by propidium iodide/RNase A staining based FACScalibur flow cytometry analysis (reference value: 50.04 %). Format: functional.
The subject of assay [14] is MV4-11. As to the kind of experiment: Cell cycle arrest in human MV4-11 cells assessed as accumulation at G2/M phase at 0.15 uM after 24 hrs by propidium iodide/RNase A staining based FACScalibur flow cytometry analysis (reference value: 10.58 %). Format: functional.
The test system of assay [15] is MV4-11. As to the kind of experiment: Cell cycle arrest in human MV4-11 cells assessed as accumulation at G0/G1 phase at 0.6 uM after 24 hrs by propidium iodide/RNase A staining based FACScalibur flow cytometry analysis (reference value: 50.04 %). Format: functional.

What is called IC50 is the concentration at which inhibition is half-maximal. Low values mean inhibition by little substance, high ones a need for much substance. For the molecule `CO[C@@H]1[C@H](N(C)c2ncc(-c3c[nH]c4ccc(Cl)cc34)s2)C[C@H]2O[C@]1(C)n1c3ccccc3c3c4c(c5c6cc(Br)ccc6n2c5c31)C(=O)NC4`, the IC50 with HL-60 is greater than 10 µM; in the assay on K562 it was greater than 10 µM; in the assay on MV4-11 [1] it was 0.7 µM; in the assay on PBMC, greater than 10 µM.

Take `CO[C@@H]1[C@H](N(C)c2ncc(-c3c[nH]c4ccc(Br)cc34)s2)C[C@H]2O[C@]1(C)n1c3ccccc3c3c4c(c5c6ccccc6n2c5c31)C(=O)NC4`: the IC50 with HL-60 is greater than 10 µM; in the assay with K562, greater than 10 µM; in the assay on MV4-11 [1], 0.41 µM; with PBMC it was greater than 10 µM.

With `CO[C@@H]1[C@H](N(C)c2ncc(-c3c[nH]c4ccc(Br)cc34)s2)C[C@H]2O[C@]1(C)n1c3ccccc3c3c4c(c5c6cc(Cl)ccc6n2c5c31)C(=O)NC4`, the IC50 is greater than 10 µM with HL-60, greater than 10 µM in the assay with K562, 0.43 µM in the assay with MV4-11 [1] and greater than 10 µM in the assay with PBMC.

Regarding `CO[C@@H]1[C@H](N(C)c2ncc(-c3c[nH]c4ccccc34)s2)C[C@H]2O[C@]1(C)n1c3ccccc3c3c4c(c5c6cc(Cl)ccc6n2c5c31)C(=O)NC4`, the IC50 is greater than 10 µM with HL-60, greater than 10 µM in the assay with K562, 0.56 µM in the assay on MV4-11 [1] and greater than 10 µM with PBMC.

Turning to `CO[C@@H]1[C@H](N(C)c2ncc(-c3c[nH]c4ccc(F)cc34)s2)C[C@H]2O[C@]1(C)n1c3ccccc3c3c4c(c5c6cc(Cl)ccc6n2c5c31)C(=O)NC4`, the Activity with MV4-11 [2] was 10.18%; in the assay on MV4-11 [3] it was 9.23%; in the assay with MV4-11 [4], 0.45%; in the assay with MV4-11 [5] it was “Dose-dependent effect”; with MV4-11 [7], “Dose-dependent effect”; in the assay with MV4-11 [9], 20.19%. The Activity in the assay with MV4-11 [10] was 60.59%; in the assay with MV4-11 [11], “Dose-dependent effect”; in the assay on MV4-11 [12], 6.6%; in the assay with MV4-11 [13] it was 72.68%; with MV4-11 [14], 10.04%; in the assay with MV4-11 [15], 87.75%. Further, the IC50 is greater than 10 µM in the assay with HL-60, greater than 10 µM in the assay on K562, 0.32 µM with MV4-11 [1] and greater than 10 µM in the assay on PBMC. Besides, the result with MV4-11 [6] and with MV4-11 [8] was Active.

With `CO[C@@H]1[C@H](N(C)c2ncc(-c3c[nH]c4ccc(Cl)cc34)s2)C[C@H]2O[C@]1(C)n1c3ccccc3c3c4c(c5c6ccccc6n2c5c31)C(=O)NC4`, the IC50 was greater than 10 µM in the assay with HL-60, greater than 10 µM with K562, 0.42 µM with MV4-11 [1] and greater than 10 µM in the assay with PBMC.

On to `CO[C@@H]1[C@H](N(C)c2ncc(-c3c[nH]c4ccccc34)s2)C[C@H]2O[C@]1(C)n1c3ccccc3c3c4c(c5c6cc(Br)ccc6n2c5c31)C(=O)NC4`, for which the IC50 is greater than 10 µM with HL-60, greater than 10 µM in the assay with K562, 0.36 µM with MV4-11 [1] and greater than 10 µM with PBMC.

Regarding `CO[C@@H]1[C@H](N(C)c2ncc(-c3c[nH]c4ccc(Cl)cc34)s2)C[C@H]2O[C@]1(C)n1c3ccccc3c3c4c(c5c6cc(Cl)ccc6n2c5c31)C(=O)NC4`, the half-maximal inhibitory concentration (IC50) is greater than 10 µM in the assay on HL-60, greater than 10 µM in the assay with K562, 0.59 µM in the assay with MV4-11 [1] and greater than 10 µM with PBMC.

For `COc1ccc2[nH]cc(-c3cnc(N(C)[C@@H]4C[C@H]5O[C@@](C)([C@@H]4OC)n4c6ccccc6c6c7c(c8c9cc(Cl)ccc9n5c8c64)C(=O)NC7)s3)c2c1`, the IC50 in the assay with HL-60 was greater than 10 µM; in the assay on K562, greater than 10 µM; in the assay with MV4-11 [1], 0.44 µM; with PBMC, greater than 10 µM.

Consider `CO[C@@H]1[C@H](N(C)c2ncc(-c3c[nH]c4ccc(F)cc34)s2)C[C@H]2O[C@]1(C)n1c3ccccc3c3c4c(c5c6cc(Br)ccc6n2c5c31)C(=O)NC4`, for which the IC50 is greater than 10 µM in the assay on HL-60, greater than 10 µM with K562, 0.96 µM with MV4-11 [1] and greater than 10 µM with PBMC.

As to `CO[C@@H]1[C@H](N(C)c2ncc(-c3c[nH]c4ccccc34)s2)C[C@H]2O[C@]1(C)n1c3ccccc3c3c4c(c5c6ccccc6n2c5c31)C(=O)NC4`, the IC50 with HL-60 was greater than 10 µM; in the assay with K562, greater than 10 µM; in the assay on MV4-11 [1], 0.4 µM; in the assay with PBMC it was greater than 10 µM.

Take `CO[C@@H]1[C@H](N(C)c2ncc(-c3c[nH]c4ccc(Br)cc34)s2)C[C@H]2O[C@]1(C)n1c3ccccc3c3c4c(c5c6cc(Br)ccc6n2c5c31)C(=O)NC4`: the IC50 in the assay on HL-60 is greater than 10 µM; in the assay on K562, greater than 10 µM; in the assay on MV4-11 [1], 0.39 µM; in the assay with PBMC it was greater than 10 µM.

In the case of `COc1ccc2[nH]cc(-c3cnc(N(C)[C@@H]4C[C@H]5O[C@@](C)([C@@H]4OC)n4c6ccccc6c6c7c(c8c9ccccc9n5c8c64)C(=O)NC7)s3)c2c1`, the IC50 with HL-60 is greater than 10 µM; with K562 it was greater than 10 µM; in the assay on MV4-11 [1], 0.36 µM; in the assay with PBMC it was greater than 10 µM.

On to `COc1ccc2[nH]cc(-c3cnc(N(C)[C@@H]4C[C@H]5O[C@@](C)([C@@H]4OC)n4c6ccccc6c6c7c(c8c9cc(Br)ccc9n5c8c64)C(=O)NC7)s3)c2c1`, for which the IC50 in the assay on HL-60 is greater than 10 µM; with K562, greater than 10 µM; with MV4-11 [1] it was 0.51 µM; in the assay on PBMC, greater than 10 µM.

Regarding `CO[C@@H]1[C@H](N(C)c2ncc(-c3c[nH]c4ccc(F)cc34)s2)C[C@H]2O[C@]1(C)n1c3ccccc3c3c4c(c5c6ccccc6n2c5c31)C(=O)NC4`, the IC50 with HL-60 was greater than 10 µM; in the assay on K562 it was greater than 10 µM; in the assay with MV4-11 [1], 0.51 µM; in the assay on PBMC, greater than 10 µM.

The values are drawn from ChEMBL document CHEMBL4373701, “Semisynthetic Derivatives of Fradcarbazole A and Their Cytotoxicity against Acute Myeloid Leukemia Cell Lines” (J Nat Prod, 2019).
